Columns and labels:
[1] = tested on: Bifidobacterium longum; assay: Antimicrobial activity against 90 mins oxgall-stressed Bifidobacterium longum P/N 601377 after 18 hrs; format: functional
Summary of the method: (§1)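 Cells pelleted from mid-log MRS culture and resuspended in MRS (initial pH 6.5) with 0.3% (wt/vol) oxgall for 90 min anaerobically at 37°C. They were then regrown in MRS pH 6.5 for 24 h (footnote: 18 h) anaerobically and tested for MIC by the same broth microdilution assay. Median of four repetitions.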

[2] = tested on: Bifidobacterium breve; assay: Antimicrobial activity against 90 mins hydrogen peroxide-stressed Bifidobacterium breve R0070 after 18 hrs; format: functional
Summary of the method: (§2)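 Stress applied for 90 min at 37°C under anaerobic conditions, using MRS (initial pH 6.5) containing H2O2 at each strain's own inhibitory concentration. The H2O2 level was set beforehand by microplate tolerance testing. Challenged cells were regrown in MRS for 24 h (footnote: 18 h) before MIC testing by broth microdilution. Median of four repetitions.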

[3] = tested on: Bifidobacterium longum; assay: Antimicrobial activity against 90 mins hydrogen peroxide-stressed Bifidobacterium longum R0175 after 18 hrs; format: functional; summary of the method: as §2
[4] = tested on: Bifidobacterium breve; assay: Antimicrobial activity against 90 mins hydrogen peroxide-stressed Bifidobacterium breve ATCC 15700 after 18 hrs; format: functional; summary of the method: as §2
[5] = tested on: Bifidobacterium longum; assay: Antimicrobial activity against 90 mins hydrogen peroxide-stressed Bifidobacterium longum ATCC 15707 after 18 hrs; format: functional; summary of the method: as §2
[6] = tested on: Bifidobacterium bifidum; assay: Antimicrobial activity against 90 mins oxgall-stressed Bifidobacterium bifidum BB12 after 18 hrs; format: functional; summary of the method: as §1
[7] = tested on: Bifidobacterium longum; assay: Antimicrobial activity against 60 min 1 M HCl-stressed Bifidobacterium longum ATCC 15707 after 18 hrs; format: functional
Summary of the method: (§3)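 Mid-log MRS culture pelleted and resuspended in MRS broth brought to pH 2.0 with 1 M HCl, held anaerobically at 37°C for 60 min, then subcultured in MRS (pH 6.5) for 24 h anaerobically before MIC testing by broth microdilution (as for unstressed cells). Table footnote gives 18 h anaerobic regrowth after the stress. MIC is the median of four repetitions.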

[8] = tested on: Bifidobacterium breve; assay: Antimicrobial activity against 90 mins oxgall-stressed Bifidobacterium breve ATCC 15700 after 18 hrs; format: functional; summary of the method: as §1
[9] = tested on: Bifidobacterium longum; assay: Antimicrobial activity against 60 min 1 M HCl-stressed Bifidobacterium longum P/N 601377 after 18 hrs; format: functional; summary of the method: as §3
[10] = tested on: Bifidobacterium animalis; assay: Antimicrobial activity against Bifidobacterium animalis ATCC 27536; format: functional
Summary of the method: (§4)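 Broth microdilution in MRS plus 0.05% L-cysteine-HCl. Mid-log culture adjusted to OD650 0.1, giving about 2.5 × 10^4 to 5.0 × 10^4 CFU/well, then added to twofold serial dilutions of agent. Plates incubated anaerobically at 37°C for 18 h and read at OD650. MIC is the lowest concentration matching the uninoculated blank OD, taken as the median of four repeats.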

[11] = tested on: Bifidobacterium bifidum; assay: Antimicrobial activity against 90 mins hydrogen peroxide-stressed Bifidobacterium bifidum R0071 after 18 hrs; format: functional; summary of the method: as §2
[12] = tested on: Bifidobacterium animalis; assay: Antimicrobial activity against 90 mins hydrogen peroxide-stressed Bifidobacterium animalis ATCC 27536 after 18 hrs; format: functional; summary of the method: as §2
[13] = tested on: Bifidobacterium breve; assay: Antimicrobial activity against 90 mins oxgall-stressed Bifidobacterium breve R0070 after 18 hrs; format: functional; summary of the method: as §1
[14] = Antimicrobial activity against Bifidobacterium infantis ATCC 15697; format: functional, Bifidobacterium longum subsp. infantis; details: Bifidobacterium longum; summary of the method: as §4
[15] = tested on: Bifidobacterium longum; assay: Antimicrobial activity against 90 mins oxgall-stressed Bifidobacterium longum ATCC 15707 after 18 hrs; format: functional; summary of the method: as §1
[16] = tested on: Bifidobacterium bifidum; assay: Antimicrobial activity against Bifidobacterium bifidum ATCC 15696; format: functional; summary of the method: as §4
[17] = tested on: Bifidobacterium thermophilum; assay: Antimicrobial activity against 90 mins oxgall-stressed Bifidobacterium thermophilum ATCC 25866 after 18 hrs; format: functional; summary of the method: as §1
[18] = tested on: Bifidobacterium pseudolongum; assay: Antimicrobial activity against Bifidobacterium pseudolongum ATCC 25562; format: functional; summary of the method: as §4
[19] = tested on: Bifidobacterium longum; assay: Antimicrobial activity against 90 mins hydrogen peroxide-stressed Bifidobacterium longum P/N 601377 after 18 hrs; format: functional; summary of the method: as §2
[20] = tested on: Bifidobacterium animalis; assay: Antimicrobial activity against 60 min 1 M HCl-stressed Bifidobacterium animalis ATCC 27536 after 18 hrs; format: functional; summary of the method: as §3
[21] = Antimicrobial activity against 90 mins oxgall-stressed Bifidobacterium infantis ATCC 15697 after 18 hrs; format: functional, Bifidobacterium longum subsp. infantis; details: Bifidobacterium longum; summary of the method: as §1
[22] = tested on: Bifidobacterium pseudolongum; assay: Antimicrobial activity against 60 min 1 M HCl-stressed Bifidobacterium pseudolongum ATCC 25562 after 18 hrs; format: functional; summary of the method: as §3
[23] = tested on: Bifidobacterium longum; assay: Antimicrobial activity against Bifidobacterium longum P/N 601377; format: functional; summary of the method: as §4
[24] = tested on: Bifidobacterium longum; assay: Antimicrobial activity against 90 mins oxgall-stressed Bifidobacterium longum R0175 after 18 hrs; format: functional; summary of the method: as §1
[25] = tested on: Bifidobacterium breve; assay: Antimicrobial activity against 60 min 1 M HCl-stressed Bifidobacterium breve ATCC 15700 after 18 hrs; format: functional; summary of the method: as §3
[26] = tested on: Bifidobacterium thermophilum; assay: Antimicrobial activity against 60 min 1 M HCl-stressed Bifidobacterium thermophilum ATCC 25866 after 18 hrs; format: functional; summary of the method: as §3
[27] = tested on: Bifidobacterium longum; assay: Antimicrobial activity against 60 min 1 M HCl-stressed Bifidobacterium longum R0175 after 18 hrs; format: functional; summary of the method: as §3
[28] = tested on: Bifidobacterium longum; assay: Antimicrobial activity against Bifidobacterium longum R0175; format: functional; summary of the method: as §4
[29] = tested on: Bifidobacterium thermophilum; assay: Antimicrobial activity against Bifidobacterium thermophilum ATCC 25866; format: functional; summary of the method: as §4
[30] = tested on: Bifidobacterium longum; assay: Antimicrobial activity against Bifidobacterium longum ATCC 15708; format: functional; summary of the method: as §4
[31] = tested on: Bifidobacterium bifidum; assay: Antimicrobial activity against 60 min 1 M HCl-stressed Bifidobacterium bifidum BB12 after 18 hrs; format: functional; summary of the method: as §3
[32] = tested on: Bifidobacterium bifidum; assay: Antimicrobial activity against Bifidobacterium bifidum R0071; format: functional; summary of the method: as §4
[33] = tested on: Bifidobacterium bifidum; assay: Antimicrobial activity against 90 mins oxgall-stressed Bifidobacterium bifidum R0071 after 18 hrs; format: functional; summary of the method: as §1
[34] = tested on: Bifidobacterium longum; assay: Antimicrobial activity against 90 mins hydrogen peroxide-stressed Bifidobacterium longum ATCC 15708 after 18 hrs; format: functional; summary of the method: as §2
[35] = tested on: Bifidobacterium animalis; assay: Antimicrobial activity against 90 mins oxgall-stressed Bifidobacterium animalis ATCC 27536 after 18 hrs; format: functional; summary of the method: as §1
[36] = tested on: Bifidobacterium pseudolongum; assay: Antimicrobial activity against 90 mins oxgall-stressed Bifidobacterium pseudolongum ATCC 25562 after 18 hrs; format: functional; summary of the method: as §1
[37] = tested on: Bifidobacterium bifidum; assay: Antimicrobial activity against 90 mins oxgall-stressed Bifidobacterium bifidum ATCC 15696 after 18 hrs; format: functional; summary of the method: as §1
[38] = tested on: Bifidobacterium breve; assay: Antimicrobial activity against Bifidobacterium breve R0070; format: functional; summary of the method: as §4
[39] = tested on: Bifidobacterium bifidum; assay: Antimicrobial activity against Bifidobacterium bifidum BB12; format: functional; summary of the method: as §4
[40] = tested on: Bifidobacterium longum; assay: Antimicrobial activity against 90 mins oxgall-stressed Bifidobacterium longum ATCC 15708 after 18 hrs; format: functional; summary of the method: as §1
[41] = tested on: Bifidobacterium bifidum; assay: Antimicrobial activity against 60 min 1 M HCl-stressed Bifidobacterium bifidum R0071 after 18 hrs; format: functional; summary of the method: as §3
[42] = tested on: Bifidobacterium breve; assay: Antimicrobial activity against 60 min 1 M HCl-stressed Bifidobacterium breve R0070 after 18 hrs; format: functional; summary of the method: as §3
[43] = Antimicrobial activity against 60 min 1 M HCl-stressed Bifidobacterium infantis ATCC 15697 after 18 hrs; format: functional, Bifidobacterium longum subsp. infantis; details: Bifidobacterium longum; summary of the method: as §3
[44] = tested on: Bifidobacterium bifidum; assay: Antimicrobial activity against 90 mins hydrogen peroxide-stressed Bifidobacterium bifidum BB12 after 18 hrs; format: functional; summary of the method: as §2
[45] = tested on: Bifidobacterium breve; assay: Antimicrobial activity against Bifidobacterium breve ATCC 15700; format: functional; summary of the method: as §4
[46] = tested on: Bifidobacterium longum; assay: Antimicrobial activity against Bifidobacterium longum ATCC 15707; format: functional; summary of the method: as §4
[47] = tested on: Bifidobacterium thermophilum; assay: Antimicrobial activity against 90 mins hydrogen peroxide-stressed Bifidobacterium thermophilum ATCC 25866 after 18 hrs; format: functional; summary of the method: as §2

CN(C)[C@@H]1C(O)=C(C(N)=O)C(=O)[C@@]2(O)C(O)=C3C(=O)c4c(O)cccc4[C@@](C)(O)[C@H]3C[C@@H]12.Cl [TETRACYCLINE HYDROCHLORIDE]
MIC [1]: 62.5 µg/mL | MIC [2]: 7.8 µg/mL | MIC [3]: 15.6 µg/mL | MIC [4]: 31.2 µg/mL | MIC [5]: 7.8 µg/mL | MIC [6]: 3.9 µg/mL | MIC [7]: 62.5 µg/mL | MIC [8]: 31.2 µg/mL | MIC [9]: 0.98 µg/mL | MIC [10]: 3.9 µg/mL | MIC [11]: 62.5 µg/mL | MIC [12]: 62.5 µg/mL | MIC [13]: 62.5 µg/mL | MIC [14]: 125 µg/mL | MIC [15]: 125 µg/mL | MIC [16]: 31.2 µg/mL | MIC [17]: 125 µg/mL | MIC [18]: 15.6 µg/mL | MIC [19]: 125 µg/mL | MIC [20]: 62.5 µg/mL | MIC [21]: 250 µg/mL | MIC [22]: 0.98 µg/mL | MIC [23]: 15.6 µg/mL | MIC [24]: 125 µg/mL | MIC [25]: 250 µg/mL | MIC [26]: 125 µg/mL | MIC [27]: 0.98 µg/mL | MIC [28]: 62.5 µg/mL | MIC [29]: 62.5 µg/mL | MIC [30]: 31.2 µg/mL | MIC [31]: 0.98 µg/mL | MIC [32]: 31.2 µg/mL | MIC [33]: 62.5 µg/mL | MIC [34]: 31.2 µg/mL | MIC [35]: 125 µg/mL | MIC [36]: 125 µg/mL | MIC [37]: 125 µg/mL | MIC [38]: 62.5 µg/mL | MIC [39]: 15.6 µg/mL | MIC [40]: 125 µg/mL | MIC [41]: 31.2 µg/mL | MIC [42]: 31.2 µg/mL | MIC [43]: 125 µg/mL | MIC [44]: 7.8 µg/mL | MIC [45]: 31.2 µg/mL | MIC [46]: 62.5 µg/mL | MIC [47]: 15.6 µg/mL

Reference: ChEMBL document CHEMBL1142148, “Antibiotic susceptibility profile of bifidobacteria as affected by oxgall, acid, and hydrogen peroxide stress” (2007)
